Source: ChEMBL document CHEMBL2169798, “Discovery of a Plasmodium falciparum glucose-6-phosphate dehydrogenase 6-phosphogluconolactonase inhibitor (R,Z)-N-((1-ethylpyrrolidin-2-yl)methyl)-2-(2-fluorobenzylidene)-3-oxo-3,4-dihydro-2H-benzo[b][1,4]thiazine-6-carboxamide (ML276) that reduces parasite growth in vitro” (J Med Chem, 2012)
pIC50: −log10 of the molar value. In brackets after ≈: the same amount, converted by molar mass. Values belong to the compound of their own block, whether it stands above or below them. Activity calls are given as the source filed them. The calls are words filed in the database; no cut-off is given here.

What was measured:
Plasmodium falciparum [1] = assay: Mixed type inhibition of Plasmodium falciparum glucose-6-phosphate dehydrogenase-6-phosphogluconolactonase using NADP+ as substrate by Lineweaver-Burk plot analysis
Summary of the method: (§1)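 PfGluPho at 0.2 μg/mL final, with 0.005% Tween 20, 3.3 mM MgCl2, 1 mM TCEP and 0.05 M Tris. G6P was varied at 5 μM NADP+; NADP+ was varied at 25 μM G6P. Compound was titrated at the same time. NADPH fluorescence (ex340/em460) was followed for 10 min and initial slopes taken. Lineweaver-Burk plots gave Km and Vmax, and α came from a rate equation.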

Plasmodium falciparum [2] = assay: Competitive inhibition of Plasmodium falciparum glucose-6-phosphate dehydrogenase-6-phosphogluconolactonase using glucose-6-phosphate as substrate by Lineweaver-Burk plot analysis; summary of the method: as §1
Plasmodium falciparum [3] = assay: Antimalarial activity against chloroquine-resistant Plasmodium falciparum Dd2 cells assessed as Plasmodium falciparum growth inhibition after 72 hrs by isotopic drug sensitivity assay; format: functional, organism-based; details: Dd2, 72 h
Summary of the method: (§2)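 Infected RBCs plated at 0.25% parasitemia (>70% rings), 1.25% hematocrit, hypoxanthine-free medium; serial compound concentrations, chloroquine control. 48 h incubation, then 0.5 μCi 3H-hypoxanthine for another 24 h. Cells harvested on glass fibre filters, radioactivity counted as growth measure. IC50 by non-linear regression; run twice, each in triplicate.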

Plasmodium falciparum [4] = assay: Antimalarial activity against chloroquine-sensitive Plasmodium falciparum 3D7 cells assessed as Plasmodium falciparum growth inhibition after 72 hrs by isotopic drug sensitivity assay; format: functional, organism-based; details: 3D7, 72 h; summary of the method: as §2
Hepatocyte = assay: Toxicity against Fa2N-4 immortalized human hepatocytes; format: cell-based; details: read-out: LC50 (the source's name)
Liver = assay: Stability in mouse liver microsomes assessed as compound remaining after 1 hr; format: ADME, Microsome
Plasma [5] = assay: Stability in mouse plasma assessed as compound remaining after 3 hrs; format: ADME, cell-free
Liver microsomes = assay: Stability in human liver microsomes assessed as compound remaining after 1 hr; format: ADME, Microsome
Plasma [6] = assay: Stability in human plasma assessed as compound remaining after 3 hrs; format: ADME, cell-free
Plasma [7] = assay: Plasma protein binding in mouse at 10 uM; format: ADME, cell-free
Plasma [8] = assay: Plasma protein binding in human at 1 uM; format: ADME, cell-free
Plasma [9] = assay: Plasma protein binding in human at 10 uM; format: ADME, cell-free
Plasma [10] = assay: Plasma protein binding in mouse at 1 uM; format: ADME, cell-free
[11] = Blood brain barrier permeability of the compound at pH 7.4 by PAMPA; format: ADME
[12] = Permeability of the compound at donor pH 6.2 by PAMPA; format: ADME
[13] = Permeability of the compound at donor pH 7.4 by PAMPA; format: ADME
[14] = Permeability of the compound at donor pH 5 by PAMPA; format: ADME
[15] = Aqueous solubility in pION's buffer at pH 6.2; format: physicochemical
[16] = Aqueous solubility in pION's buffer at pH 7.4; format: physicochemical
[17] = Aqueous solubility in PBS buffer at pH 7.4; format: physicochemical
[18] = target: Glucose-6-phosphate 1-dehydrogenase (Homo sapiens, UniProt P11413); assay: Inhibition of human glucose-6-phosphate dehydrogenase after 90 mins by resazurin/diaphorasecoupled assay
Glucose-6-phosphate 1-dehydrogenase (Homo sapiens, UniProt P11413), sequence (P11413 whole entry): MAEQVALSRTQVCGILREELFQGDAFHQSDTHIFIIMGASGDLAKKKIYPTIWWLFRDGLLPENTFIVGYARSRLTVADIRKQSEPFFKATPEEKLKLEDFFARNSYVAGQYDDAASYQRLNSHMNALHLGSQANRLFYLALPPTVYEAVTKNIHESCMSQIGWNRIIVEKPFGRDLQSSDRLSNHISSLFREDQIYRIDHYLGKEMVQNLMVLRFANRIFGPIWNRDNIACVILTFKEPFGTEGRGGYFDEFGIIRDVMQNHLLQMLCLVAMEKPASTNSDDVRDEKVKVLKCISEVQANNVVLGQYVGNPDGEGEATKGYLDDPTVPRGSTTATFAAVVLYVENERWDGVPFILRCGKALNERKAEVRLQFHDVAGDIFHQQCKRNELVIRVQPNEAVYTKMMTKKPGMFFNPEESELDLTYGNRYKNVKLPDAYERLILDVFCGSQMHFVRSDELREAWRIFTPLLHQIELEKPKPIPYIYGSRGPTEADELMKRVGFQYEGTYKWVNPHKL
Summary of the method: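 Dose response with a top final concentration of […] and 0.8% final DMSO, in 50 mM Tris pH 7.5, 0.005% Tween 20 and 1 mg/mL BSA. The enzyme solution held 0.05 μg/mL hG6PD. The substrate solution held 0.64 mM G6P, 12 μM NADP+, 6.6 mM MgCl2, 2 U/mL diaphorase and 0.28 mM resazurin.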

[19] = target: T1, Glucose-6-phosphate 1-dehydrogenase (Plasmodium falciparum, UniProt Q25856); assay: Inhibition of Plasmodium falciparum glucose-6-phosphate dehydrogenase after 45 mins by orthogonal assay
T1 sequence (Q25856 whole entry): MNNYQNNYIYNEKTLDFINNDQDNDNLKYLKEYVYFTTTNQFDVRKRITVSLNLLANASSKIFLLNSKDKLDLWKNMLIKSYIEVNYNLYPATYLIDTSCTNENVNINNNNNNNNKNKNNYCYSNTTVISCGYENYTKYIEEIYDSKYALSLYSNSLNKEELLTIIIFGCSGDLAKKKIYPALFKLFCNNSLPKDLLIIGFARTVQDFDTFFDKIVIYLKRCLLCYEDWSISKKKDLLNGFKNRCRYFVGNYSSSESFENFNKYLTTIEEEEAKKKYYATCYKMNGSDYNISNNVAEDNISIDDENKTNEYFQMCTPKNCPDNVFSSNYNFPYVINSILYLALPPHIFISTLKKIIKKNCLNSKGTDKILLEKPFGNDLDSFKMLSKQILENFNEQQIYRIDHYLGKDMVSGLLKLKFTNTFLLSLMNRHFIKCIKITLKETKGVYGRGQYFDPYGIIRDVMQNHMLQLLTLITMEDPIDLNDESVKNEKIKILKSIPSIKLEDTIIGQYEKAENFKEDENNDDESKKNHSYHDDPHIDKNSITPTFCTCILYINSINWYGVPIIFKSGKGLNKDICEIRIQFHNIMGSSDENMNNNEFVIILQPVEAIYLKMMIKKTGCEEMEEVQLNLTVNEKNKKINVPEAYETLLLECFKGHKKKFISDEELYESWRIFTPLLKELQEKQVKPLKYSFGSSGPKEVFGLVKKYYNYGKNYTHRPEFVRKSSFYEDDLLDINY
Summary of the method: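 Direct NADPH read without coupling: PfGluPho (0.4 μg/mL enzyme solution) in 50 mM Tris pH 7.5, 0.005% Tween 20, 1 mg/mL BSA; substrate 40 μM G6P, 6 μM NADP+, 6.6 mM MgCl2.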

[20] = Aqueous solubility in pION's buffer at pH 5; format: physicochemical
[21] = target: T1, Glucose-6-phosphate 1-dehydrogenase; assay: Inhibition of Plasmodium falciparum glucose-6-phosphate dehydrogenase after 2 hrs by resazurin/diaphorasecoupled assay
[22] = Drug degradation in PBS buffer assessed as compound depletion at pH 7.4 after 30 mins by RP-LCMS analysis in presence of glutathione; format: physicochemical; details: pH 7.4, 0.5 h
Summary of the method: (§3)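 Compound from a 1 mM DMSO stock, final 10 μM with 1% DMSO, in PBS pH 7.4 with 5 equivalents glutathione (from a 10 mM PBS stock), shaken in capped glass vials at 23 °C. Aliquots were analysed by RP-HPLC-MS on a C18 column at 0, 0.5, 1, 2, 4, 6, 18 and […]. Percent remaining versus 0 h was taken from peak AUC.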

[23] = Chemical stability in PBS buffer at pH 7.4 at 10 uM up to 18 hrs by RP-LCMS analysis in presence of glutathione; format: physicochemical; details: pH 7.4, 18 h; summary of the method: as §3
[24] = Drug degradation in PBS buffer assessed as compound depletion at pH 7.4 after 24 hrs by RP-LCMS analysis in presence of glutathione; format: physicochemical; details: PBS buffer with glutathione, read-out: Drug metabolism; summary of the method: as §3

SMILES: CCN1CCC[C@@H]1CNC(=O)c1ccc2c(c1)NC(=O)/C(=C/c1ccccc1F)S2
inhibition (Plasmodium falciparum [1]): Active | inhibition (Plasmodium falciparum [2]): Active | pIC50 (Plasmodium falciparum [3]): 5.43 | pIC50 (Plasmodium falciparum [4]): 5.63 | CC50 (Hepatocyte): > 50000 nM | Stability (Liver): 37.57% | Stability (Plasma [5]): 80.84% | Stability (Liver microsomes): 60.53% | Stability (Plasma [6]): 90.98% | PPB (Plasma [7]): 98.34% | PPB (Plasma [8]): 98.39% | PPB (Plasma [9]): 97.98% | PPB (Plasma [10]): 98.95% | permeability [11]: 233 ×10⁻⁶ cm/s | permeability [12]: 737 ×10⁻⁶ cm/s | permeability [13]: 806 ×10⁻⁶ cm/s | permeability [14]: 29 ×10⁻⁶ cm/s | solubility [15]: > 296 µM | solubility [16]: 69 µM (≈ 29.4 µg/mL) | solubility [17]: 166 µM (≈ 70.6 µg/mL) | pIC50 [18]: < 4.10 | pIC50 [19]: 5.72 | solubility [20]: > 296 µM | pIC50 [21]: 6.05

Drug metabolism [22]: Active | Stability [23]: Stable | degraded at 24 h [24]: 97%
SMILES: C=C(CC)C(=O)c1ccc(OCC(=O)O)c(Cl)c1Cl [ETHACRYNIC ACID]
